Tests used:
SH-SY5Y cells = assay: MTT colorimetric cytotoxicity assay; type: cell-based; conditions: Homo sapiens, 24 h
In short: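 SH-SY5Y cells were grown in DMEM with 10% FBS at 0.1 × 10^5 cells/well for 24 h at 37 °C ([…]/5% CO2) to half-confluence. After a PBS wash and 1 h in serum-free medium, cells received free or nanoparticle test compound (0.05–100 µM) or serum-free medium for 24 h. MTT (1 mg/mL) was added for 4 h; formazan was dissolved in DMSO and read at 540 nm. Viability is expressed as % of control.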

[1] = Plasma pharmacokinetics after IV administration; type: in vivo, Sprague-Dawley male rats; conditions: male, Sprague-Dawley, rat, 5 mg/kg
In short: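 Male Sprague-Dawley rats (8–12 weeks) received 5 mg/kg IV. Blood was taken retro-orbitally under isoflurane into K2EDTA at 0.08–24 h (nine points, 3 rats each), and plasma was stored at -85 °C. LC-MS/MS quantification used a 1.03–1026.00 ng/mL calibration with 1/x2 weighting. Noncompartmental analysis on means: AUC by mixed log-linear method, CL = Dose/AUCinf, Vss = CL×MRT.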

[2] = Tissue distribution after IV administration; type: in vivo, Sprague-Dawley male rats; conditions: for AUC0 − t: 5 mg/kg IV, rats; for Cmax: male, Sprague-Dawley, rat, iv, 5 mg/kg
In short: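 Male Sprague-Dawley rats (8–12 weeks), 27 per group (free drug or one of two nanoparticle formulations), 3 rats at each of nine time points. Single 5 mg/kg IV dose. CO2 euthanasia; tissues excised, saline-rinsed, homogenized 1:4 in PBS pH 7.4, stored at −85 °C. LC-MS/MS against matrix-matched calibration (1.03–1026.00 ng/mL). Noncompartmental AUC0–t and Cmax; Kp as tissue/plasma AUC ratio; means reported.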

AUC(0-inf) [1]: 1920 ng·h/mL
clearance ([1]; CL, 5 mg/kg IV, rats): 21.8 mL/min/kg
AUC0 − t ([2]; brain posterior region): 757.5 ng·h/g
AUC0 − t ([2]; cerebellum): 402.5 ng·h/g
AUC0 − t ([2]; frontal cortex): 383.8 ng·h/g
Cmax ([2]; cerebellum): 120 ng/g
Cmax ([2]; frontal cortex): 129 ng/g
Cmax ([2]; kidney): 485 ng/g
Cmax ([2]; liver): 2440 ng/g
Cmax ([2]; lungs): 12700 ng/g
Cmax ([2]; posterior brain region): 162 ng/g
Structure (SMILES): CC(=O)c1c(C)c2cnc(Nc3ccc(N4CCNCC4)cn3)nc2n(C2CCCC2)c1=O [Palbo, Palbociclib]
IC50 (SH-SY5Y cells): 860 nM
